One block for each molecule: values may come before it. Ends that are not written are not given here. * marks the point of attachment. FITC = O=C1OC2(c3ccc(O)cc3Oc3cc(O)ccc32)c2ccc(NC(=S)*)cc21
Tests used:
[1] = biological target: T1, EphA4 LBD (Homo sapiens, UniProt P54764); test: Protein NMR 2D [15N,1H]-HSQC chemical shift perturbation / titration; assay type: binding; conditions: for binding of individual side-chain fragments by 2D HSQC: perturbations observable only at higher ligand concentrations (3 mM)
T1 sequence (P54764 29-209): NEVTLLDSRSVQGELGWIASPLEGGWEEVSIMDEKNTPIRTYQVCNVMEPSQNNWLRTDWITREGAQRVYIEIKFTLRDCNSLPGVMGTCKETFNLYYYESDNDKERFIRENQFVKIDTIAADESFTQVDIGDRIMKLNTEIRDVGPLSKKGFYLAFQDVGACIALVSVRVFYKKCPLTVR
Summary of the method: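 15N-labelled EphA4 LBD (M9 medium with (15NH4)2SO4) at 50 µM was used. 2D [15N,1H]-HSQC spectra (32 scans, 2,048 × 128 complex points, 300 K) were recorded with and without test compound. Shifts were computed as Δδ = √[(Δ1H)² + (0.17·Δ15N)²]. For Kd, compound was titrated stepwise and Δδ was fitted to a quadratic binding equation.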

[2] = biological target: T1, EphA4 LBD; test: Fluorescence polarization assay; assay type: binding; conditions: 5 µM FITC-KYL, 2 µM EphA4 LBD
Summary of the method: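 Human EphA4 LBD (residues 29–209), His-tag purified from E. coli Rosetta-gami (DE3), at 2 µM final, was preincubated 10 min at room temperature with varying test compound in PBS pH 7.2. N-terminally FITC-labelled KYL peptide (5 µM final) was added. After 30 min at room temperature, polarization (mP) was read at ex/em 480/535 nm. Unlabelled KYL served as positive control, DMSO as negative.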

[3] = biological target: human EphA4 ligand-binding domain (residues 29-209) (human, UniProt P54764 29-209); test: fluorescence polarisation
Chain of human EphA4 ligand-binding domain (residues 29-209) (P54764 29-209): as above

Molecule: Cc1c[nH]c2ccccc12 [3-methylindole]
binding of individual side-chain fragments by 2D HSQC [1]: weak binding affinities

Molecule: Cc1ccc(Cl)cc1 [4-chlorotoluene]
binding of individual side-chain fragments by 2D HSQC [1]: weak binding affinities

Further lines, results first:

IC50 by FPA [2]: inactive
binding by 2D [15N,1H]-HSQC chemical shift perturbation ([1]; 50 µM EphA4 LBD, 100 µM compound): inactive
Molecule: KYLP

binding result [3]: binds
B1: FITC-labeled KYL peptide (peptide)
peptide: {FITC}-KYLPYWPVLSSL

From paper PMC3966493 (Chemistry & biology, 2013)
